According to ChEMBL document CHEMBL4219197, “Synthesis, biological evaluation and SAR of naftopidil-based arylpiperazine derivatives” (Bioorg Med Chem Lett, 2018):
pIC50: −log10 of the molar value.

Key:
PC-3 = test: Cytotoxicity against human PC3 cells assessed as growth inhibition after 24 hrs by CCK8 assay; assay type: functional, cell-based; settings: PC-3, 24 h
In short: (§1)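 Cells (PC-3, LNCaP, DU145, normal prostate […] WPMY-1) exposed 24 h to escalating concentrations; viability by CCK-8 read-out as percent of control; IC50 derived.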

LNCaP = test: Cytotoxicity against human LNCAP cells assessed as growth inhibition after 24 hrs by CCK8 assay; assay type: functional, cell-based; in short: as §1
DU-145 [1] = test: Cytotoxicity against human DU145 cells assessed as growth inhibition after 24 hrs by CCK8 assay; assay type: functional, cell-based; settings: DU-145, 24 h; in short: as §1
[2] = Cytotoxicity against human WPMY-1 cells assessed as growth inhibition after 24 hrs by CCK8 assay; assay type: cell-based; settings: WPMY-1, 24 h; in short: as §1
DU-145 [3] = test: Potency index, ratio of naftopidil IC50 to compound IC50 for human DU145 cells; assay type: functional
DU-145 [4] = test: Cell cycle arrest in human DU145 cells assessed as accumulation at G0/G1 phase at 6 uM after 24 hrs by propidium iodide staining based flow cytometry (reference value: 55.49%); assay type: functional
DU-145 [5] = test: Cell cycle arrest in human DU145 cells assessed as accumulation at S phase at 6 uM after 24 hrs by propidium iodide staining based flow cytometry (reference value: 20.64%); assay type: functional
DU-145 [6] = test: Cell cycle arrest in human DU145 cells assessed as accumulation at G2/M phase at 6 uM after 24 hrs by propidium iodide staining based flow cytometry (reference value: 24.42%); assay type: functional
DU-145 [7] = test: Induction of apoptosis in human DU145 cells assessed as live cells at 6 uM after 24 hrs by Annexin V/propidium iodide staining based flow cytometry (reference value: 99.38%); assay type: functional
DU-145 [8] = test: Induction of apoptosis in human DU145 cells assessed as early apoptotic cells at 6 uM after 24 hrs by Annexin V/propidium iodide staining based flow cytometry (reference value: […]); assay type: functional
DU-145 [9] = test: Induction of apoptosis in human DU145 cells assessed as late apoptotic cells at 6 uM after 24 hrs by Annexin V/propidium iodide staining based flow cytometry (reference value: 0.17%); assay type: functional
DU-145 [10] = test: Induction of apoptosis in human DU145 cells assessed as necrotic cells at 6 uM after 24 hrs by Annexin V/propidium iodide staining based flow cytometry (reference value: 0.33%); assay type: functional
[11] = biological target: T1, Alpha-1A adrenergic receptor (Homo sapiens, UniProt P35348); test: Antagonist activity at alpha 1A adrenergic receptor (unknown origin) by luciferase reporter gene assay; assay type: functional
T1 sequence (P35348 whole entry): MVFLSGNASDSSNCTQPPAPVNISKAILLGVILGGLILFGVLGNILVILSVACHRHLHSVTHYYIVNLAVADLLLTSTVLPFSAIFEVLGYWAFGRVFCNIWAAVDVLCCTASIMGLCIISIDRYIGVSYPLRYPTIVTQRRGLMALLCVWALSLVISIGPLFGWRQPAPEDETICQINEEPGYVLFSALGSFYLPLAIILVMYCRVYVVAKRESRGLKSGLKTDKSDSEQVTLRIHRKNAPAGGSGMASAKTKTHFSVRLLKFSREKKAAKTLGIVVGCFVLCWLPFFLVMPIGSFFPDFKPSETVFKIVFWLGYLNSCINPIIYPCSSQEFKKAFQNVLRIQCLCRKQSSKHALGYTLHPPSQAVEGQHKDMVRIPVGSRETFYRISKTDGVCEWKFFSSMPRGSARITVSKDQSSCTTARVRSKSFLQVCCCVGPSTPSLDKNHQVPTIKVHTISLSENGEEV
In short: (§2)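 Dual-luciferase reporter assay measuring antagonism at α1A, α1B and α1D adrenoceptor subtypes. IC50 values are means of three experiments.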

[12] = biological target: T2, Alpha-1B adrenergic receptor (Homo sapiens, UniProt P35368); test: Antagonist activity at alpha 1B adrenergic receptor (unknown origin) by luciferase reporter gene assay; assay type: functional; in short: as §2
T2 sequence (P35368 whole entry): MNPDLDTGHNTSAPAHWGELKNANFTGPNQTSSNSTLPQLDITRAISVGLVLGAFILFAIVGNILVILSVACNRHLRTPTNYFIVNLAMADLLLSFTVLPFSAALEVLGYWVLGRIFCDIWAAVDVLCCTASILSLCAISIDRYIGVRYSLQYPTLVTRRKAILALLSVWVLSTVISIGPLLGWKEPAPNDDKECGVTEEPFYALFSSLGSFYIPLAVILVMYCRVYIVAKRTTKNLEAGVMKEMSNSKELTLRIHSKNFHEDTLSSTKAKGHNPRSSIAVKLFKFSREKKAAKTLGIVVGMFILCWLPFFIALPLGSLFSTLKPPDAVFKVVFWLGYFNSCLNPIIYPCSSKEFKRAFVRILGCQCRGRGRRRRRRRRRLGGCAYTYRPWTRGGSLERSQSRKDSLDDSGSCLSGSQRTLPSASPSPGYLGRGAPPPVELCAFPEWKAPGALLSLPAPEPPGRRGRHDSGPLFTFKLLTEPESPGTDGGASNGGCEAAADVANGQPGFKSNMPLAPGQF

[13] = biological target: T3, Alpha-1D adrenergic receptor (Homo sapiens, UniProt P25100); test: Antagonist activity at alpha 1D adrenergic receptor (unknown origin) by luciferase reporter gene assay; assay type: functional; in short: as §2
T3 sequence (P25100 whole entry): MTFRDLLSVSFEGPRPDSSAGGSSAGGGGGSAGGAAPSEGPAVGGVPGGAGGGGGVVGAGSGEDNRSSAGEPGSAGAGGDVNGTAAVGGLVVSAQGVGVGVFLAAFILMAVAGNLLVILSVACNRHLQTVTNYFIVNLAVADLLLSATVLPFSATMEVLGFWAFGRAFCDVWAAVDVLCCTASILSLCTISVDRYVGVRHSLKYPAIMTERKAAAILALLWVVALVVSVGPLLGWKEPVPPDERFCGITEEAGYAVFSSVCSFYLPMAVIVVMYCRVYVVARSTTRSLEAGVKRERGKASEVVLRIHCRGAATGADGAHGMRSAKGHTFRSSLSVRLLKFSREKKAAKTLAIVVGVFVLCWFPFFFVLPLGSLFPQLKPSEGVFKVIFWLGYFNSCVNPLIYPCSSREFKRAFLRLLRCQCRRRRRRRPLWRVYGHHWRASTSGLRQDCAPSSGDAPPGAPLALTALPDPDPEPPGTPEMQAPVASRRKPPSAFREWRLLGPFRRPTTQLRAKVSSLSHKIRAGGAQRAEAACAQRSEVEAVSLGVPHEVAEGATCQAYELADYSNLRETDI

DU-145 [14] = test: Cell cycle arrest in human DU145 cells assessed as accumulation at G0/G1 phase at 8 uM after 24 hrs by propidium iodide staining based flow cytometry (reference value: 55.49%); assay type: functional
DU-145 [15] = test: Cell cycle arrest in human DU145 cells assessed as accumulation at S phase at 8 uM after 24 hrs by propidium iodide staining based flow cytometry (reference value: 20.64%); assay type: functional
DU-145 [16] = test: Cell cycle arrest in human DU145 cells assessed as accumulation at G2/M phase at 8 uM after 24 hrs by propidium iodide staining based flow cytometry (reference value: 24.42%); assay type: functional
DU-145 [17] = test: Induction of apoptosis in human DU145 cells assessed as live cells at 8 uM after 24 hrs by Annexin V/propidium iodide staining based flow cytometry (reference value: 99.38%); assay type: functional
DU-145 [18] = test: Induction of apoptosis in human DU145 cells assessed as early apoptotic cells at 8 uM after 24 hrs by Annexin V/propidium iodide staining based flow cytometry (reference value: […]); assay type: functional
DU-145 [19] = test: Induction of apoptosis in human DU145 cells assessed as late apoptotic cells at 8 uM after 24 hrs by Annexin V/propidium iodide staining based flow cytometry (reference value: 0.17%); assay type: functional
DU-145 [20] = test: Induction of apoptosis in human DU145 cells assessed as necrotic cells at 8 uM after 24 hrs by Annexin V/propidium iodide staining based flow cytometry (reference value: 0.33%); assay type: functional

SMILES	pIC50 (PC-3)	pIC50 (LNCaP)	pIC50 (DU-145 [1])	pIC50 [2]	further results
Cc1ccc(Cl)cc1N1CCN(CCc2ccc(COc3ccc4c(c3)CCCC4)cc2)CC1	< 4.30	5.11	< 4.30	< 4.30	
FC(F)(F)c1ccccc1N1CCN(CCc2ccc(COc3ccc4c(c3)CCCC4)cc2)CC1	< 4.30	5.22	< 4.30	< 4.30	
COc1cccc(N2CCN(CCc3ccc(COc4ccc5c(c4)CCCC5)cc3)CC2)c1	5.55	5.10	4.55	4.54	
Cl.Cl.Fc1ccc(N2CCN(CCc3ccc(COc4ccc5c(c4)CCCC5)cc3)CC2)cc1	4.24	4.32	6.05	< 4.30	Ratio IC50 (DU-145 [3]): 38; Activity (DU-145 [4]): 70.5%; Activity (DU-145 [5]): 20.42%; Activity (DU-145 [6]): 12.72%; Activity (DU-145 [7]): 99.5%; Activity (DU-145 [8]): 0.05%; Activity (DU-145 [9]): 0.1%; Activity (DU-145 [10]): 0.28%; pIC50 [11]: 5.97; pIC50 [12]: 5.95; pIC50 [13]: 6.99
CC(C)(C)NC(=O)[C@H]1CC[C@H]2[C@@H]3CC[C@H]4NC(=O)C=C[C@]4(C)[C@H]3CC[C@]12C [FINASTERIDE]	4.75	4.84	4.87		
OC1(c2ccccc2)CCN(CCc2ccc(COc3ccc4c(c3)CCCC4)cc2)CC1	< 4.30	5.52	5.47	4.50	
N#Cc1ccccc1N1CCN(CCc2ccc(COc3ccc4c(c3)CCCC4)cc2)CC1	4.50	5.70	4.53	< 4.30	
c1ccc(N2CCN(CCc3ccc(COc4ccc5c(c4)CCCC5)cc3)CC2)cc1	< 4.30	5.19	< 4.30	< 4.30	
Fc1ccccc1N1CCN(CCc2ccc(COc3ccc4c(c3)CCCC4)cc2)CC1	4.56	5.12	< 4.30	< 4.30	
Clc1cccc(N2CCN(CCc3ccc(COc4ccc5c(c4)CCCC5)cc3)CC2)c1Cl	< 4.30	5.51	4.64	< 4.30	
Cl.c1ccc(C2CCN(CCc3ccc(COc4ccc5c(c4)CCCC5)cc3)CC2)cc1	4.98	5.40	6.02	< 4.30	Ratio IC50 (DU-145 [3]): 36; pIC50 [11]: 6.25; pIC50 [12]: 6.17; pIC50 [13]: 6.34
COc1ccc(Cl)cc1N1CCN(CCc2ccc(COc3ccc4c(c3)CCCC4)cc2)CC1	< 4.30	< 4.30	4.60	4.33	
CCOc1ccccc1N1CCN(CCc2ccc(COc3ccc4c(c3)CCCC4)cc2)CC1	< 4.30	4.55	< 4.30	< 4.30	
Cc1ccc(N2CCN(CCc3ccc(COc4ccc5c(c4)CCCC5)cc3)CC2)cc1	< 4.30	< 4.30	4.60	< 4.30	
FC(F)(F)c1ccc(N2CCN(CCc3ccc(COc4ccc5c(c4)CCCC5)cc3)CC2)cc1	< 4.30	< 4.30	< 4.30	< 4.30	
Cc1cccc(N2CCN(CCc3ccc(COc4ccc5c(c4)CCCC5)cc3)CC2)c1.Cl.Cl	4.25	< 4.30	6.08	< 4.30	Ratio IC50 (DU-145 [3]): 41; pIC50 [11]: 6.30; pIC50 [12]: 6.23; pIC50 [13]: 6.08
Cc1ccccc1N1CCN(CCc2ccc(COc3ccc4c(c3)CCCC4)cc2)CC1	4.59	4.48	< 4.30	< 4.30	
COc1ccccc1N1CCN(CCc2ccc(COc3ccc4c(c3)CCCC4)cc2)CC1	< 4.30	5.44	5.65	4.55	
Clc1ccc(N2CCN(CCc3ccc(COc4ccc5c(c4)CCCC5)cc3)CC2)cc1	< 4.30	< 4.30	< 4.30	< 4.30	
Brc1ccc(N2CCN(CCc3ccc(COc4ccc5c(c4)CCCC5)cc3)CC2)cc1	< 4.30	< 4.30	4.68	< 4.30	
COc1ccccc1N1CCN(CC(O)COc2cccc3ccccc23)CC1 (stereo not given) [NAFTOPIDIL]	4.38			< 4.30	
COc1ccc(N2CCN(CCc3ccc(COc4ccc5c(c4)CCCC5)cc3)CC2)cc1.Cl.Cl	4.12	4.34	6.03	< 4.30	Ratio IC50 (DU-145 [3]): 37; Activity (DU-145 [14]): 56.91%; Activity (DU-145 [15]): 21.14%; Activity (DU-145 [16]): 23.04%; Activity (DU-145 [17]): 99.4%; Activity (DU-145 [18]): 0.11%; Activity (DU-145 [19]): 0.12%; Activity (DU-145 [20]): 0.34%; pIC50 [11]: 7.24; pIC50 [12]: 6.01; pIC50 [13]: 6.13
c1ccc(N2CCN(CCc3ccc(COc4ccc5c(c4)CCCC5)cc3)CC2)nc1	4.53	5.53	4.95	4.31	
Clc1ccccc1N1CCN(CCc2ccc(COc3ccc4c(c3)CCCC4)cc2)CC1	4.50	5.33	< 4.30	< 4.30	
Fc1ccc(N2CCN(CCc3ccc(COc4ccc5c(c4)CCCC5)cc3)CC2)c(F)c1	< 4.30	5.36	< 4.30	< 4.30	
Cl.Cl.Clc1cccc(N2CCN(CCc3ccc(COc4ccc5c(c4)CCCC5)cc3)CC2)c1	4.33	4.76	6.07	< 4.30	Ratio IC50 (DU-145 [3]): 40; pIC50 [11]: 5.92; pIC50 [12]: 6.00; pIC50 [13]: 6.54
